Screening data as filed in PubChem BioAssay.
Rad51 HR inh – human RAD51 strand exchange inhibitors, primary screen, biochemical, fluorescence. 200,000 tested, 0.085% active. hRad51 DNA strand exchange, fluorescence dequenching. inhibition, % at 10 µM. AID 1385, 2008. DNA repair protein RAD51 homolog 1 (Homo sapiens), Q06609;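 active = inhibition above 40% at the single screening dose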;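 also: 0% = DMSO control wells and 100% = blanks with heterologous ssDNA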
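Assay system: Human Rad51 nucleoprotein filaments preassembled on unlabelled ssDNA | Reagent: Donor/quencher-labelled 47-bp dsDNA substrate | Doses: One concentration, 10 µM final | Times: 37 °C 15-min filament assembly, 30-min compound preincubation, 15-min exchange | Technique: Fluorescein emission 520 nm, excitation 485 nm | Benchmarks: Plate control and blank wells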
TNF necrop inh – inhibitors of TNF-alpha triggered necroptosis, primary screen, cell-based, Jurkat FADD-/-, single concentration | Jurkat FADD-/- TNF necroptosis rescue, ATP luminescence, 24 h; 0 = TNF only, 100 = no-TNF cells | activation (protection from cell death), % at 10 µM | 220,000 tested, 0.068% active;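 active = activation, meaning protection from cell death, of at least 50% relative to plate controls; inactive = activation below 50%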;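 also: necroptosis triggered by 40 ng/mL TNF-alpha added together with compound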
Pf gamet viab – late stage P. falciparum gametocyte viability inhibitors, primary screen, ATP luminescence, HTS. inhibition, % at 10.9 µM. P. falciparum stage V gametocytes, 24 h. AID 743093, 2013. 150,000 tested, 0.065% active;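 active = inhibition above the mean plus 3 SD of compounds within the control limits, set per campaign, cut at about 38% in these data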;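 also: 0% = DMSO wells and 100% = medium only without gametocytes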
MDM2 E3 inh – MDM2-luciferase reporter signal enhancers, primary screen, MDM2 E3 ligase inhibitor project, cell-based, luminescence, 1536-well. E3 ubiquitin-protein ligase Mdm2 (Homo sapiens), Q00987. cell-based MDM2 ubiquitination luciferase reporter, 2 h; 0 = plate control, 100 = twice control, blank-subtracted. signal enhancement, % at 5 µM. 210,000 tested, 0.11% active. AID 1230, 2008;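 active = signal enhancement of 30% or more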;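 also: luminescence tracks abundance of the self-degrading MDM2-luciferase fusion protein; higher signal means inhibition of MDM2 E3 ligase activity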
Target sequence (Q00987 whole entry, looked up, the tested form may be a part): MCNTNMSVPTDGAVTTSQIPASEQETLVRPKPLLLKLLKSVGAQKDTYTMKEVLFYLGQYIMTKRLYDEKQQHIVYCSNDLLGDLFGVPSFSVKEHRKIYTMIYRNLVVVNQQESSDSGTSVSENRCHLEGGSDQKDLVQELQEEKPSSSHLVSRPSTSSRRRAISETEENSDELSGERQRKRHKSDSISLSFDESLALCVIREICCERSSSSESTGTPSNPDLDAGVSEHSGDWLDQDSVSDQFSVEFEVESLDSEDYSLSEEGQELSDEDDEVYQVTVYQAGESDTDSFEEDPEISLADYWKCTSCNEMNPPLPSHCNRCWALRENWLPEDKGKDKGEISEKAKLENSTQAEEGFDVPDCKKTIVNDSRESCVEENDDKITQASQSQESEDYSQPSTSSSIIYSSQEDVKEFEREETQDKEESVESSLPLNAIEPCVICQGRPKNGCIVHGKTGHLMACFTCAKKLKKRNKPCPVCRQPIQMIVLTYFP
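System: stable MDM2–luciferase fusion reporter cells / Input: 2000 cells seeded into each well / Schedule: 4 h settle plus 2 h compound, 37 °C / Compound: single-point 5 µM / Buffer or medium: cells held in DMEM / Benchmarks: control and blank well means / Evaluation: percent signal gain over controls, blank-subtracted / Measured by: luciferase luminescence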
zVAD death inh – inhibitors of zVAD-triggered necroptosis, primary screen, L929 cells; L929 zVAD necroptosis rescue, ATP luminescence, 24 h; with zVAD 60 µM; viability rescue, % at 10 µM; 220,000 tested, 0.38% active; AID 1377, 2008;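 active = activation, scaled between plate controls, above about 75%, limit read from the data; inactive = activation under that limit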;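 also: 0% = zVAD with DMSO and 100% = DMSO alone without zVAD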
zVAD necrop conf – inhibitors of zVAD-triggered necroptosis in L929, confirmation, L929 cells, duplicate runs | L929 zVAD-induced necroptosis rescue, ATP luminescence, 24 h | activation (protection from necroptosis), % at 10 µM | AID 463117, 2010 | shares compounds with zVAD death inh | 760 tested, 16% active;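 active = mean protection from necroptosis of at least 50% over duplicate tests; inactive = mean protection below 50%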;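 also: 0% = cells with zVAD alone and 100% = vehicle cells without zVAD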
Starred values were filed as active, the others as inactive; x = no result given. Most compounds without a hit are left out; they make up all but 0.58% or so of the library.

SMILES	Rad51 HR inh	TNF necrop inh	Pf gamet viab	MDM2 E3 inh	zVAD death inh	zVAD necrop conf
C/C(CC(=O)NC(C)C)=N\NC(=O)C(c1ccccc1)c1ccccc1	13	30	1	-5	82*	40
Cn1cc(C(=O)N/N=C/c2cccs2)c2ccccc21	2	-3	-11	-8	81*	5
O=C(Cc1ccc(-n2cnnn2)cc1)NC12CC3CC(CC(C3)C1)C2	9	0	x	-11	86*	35
CC1(C(=O)OCC(=O)Nc2ccc(C(N)=O)cc2)CC1(Cl)Cl (stereo not given)	1	1	8	-4	7	x
COc1ccc(Cl)cc1NC(=O)COc1cccc(-n2cnnn2)c1	-5	0	x	-17	81*	33
COc1cc([N+](=O)[O-])ccc1NC(=O)Oc1ccc(NC(C)=O)cc1	18	3	x	1	0	x
CC[C@]1(O)CC2CN(CCc3c([nH]c4ccccc34)[C@@](C(=O)OC)(c3cc4c(cc3OC)N(C)[C@H]3[C@@](O)(C(N)=O)[C@H](O)[C@]5(CC)C=CCN6CC[C@]43[C@@H]65)C2)C1 (stereo not given in full)	-6	x	x	x	x	x
Nc1nnn(CC(=O)N/N=C/C=C/c2ccccc2)n1	x	3	-32	-14	1	x
COc1ccc(NC(=O)Nc2ccc(Br)cn2)cc1OC	-10	19	2	-1	77*	39
CCN(c1ccccc1)S(=O)(=O)c1ccc(C(=O)NCCCn2ccnc2)cc1	1	0	-4	-5	1	x
Cn1cccc1/C=C1\SC(=S)N(NC(=O)c2ccccc2Cl)C1=O	-20	1	x	4	1	x
CCN1C(=O)/C(=C/c2ccc(C)s2)NC1=S	5	49	-16	-10	98*	94*
CC(C)(C)n1nc(-c2ccc(F)cc2)c2c(N)ncnc21	9	3	x	0	79*	41
O=C(Nc1ccc(F)cc1)Nc1ccc(N2CCCC2)c(S(=O)(=O)Nc2ccccc2Cl)c1	-11	2	-6	4	76*	72*
FC(F)(F)c1cnc2c(c1)Nc1ccccc1S2	-5	33	x	-55	98*	58*
O=C(Nn1c(-c2ccncc2)nc2ccccc2c1=O)c1ccc([N+](=O)[O-])cc1Cl	-7	-1	x	1	1	x
O=C(Cn1c(NCCO)nc2ccccc21)N1CCN(Cc2ccccc2)CC1	-10	2	16	-11	0	x
CCN1CC(CCN2CCOCC2)C(c2ccccc2)(c2ccccc2)C1=O (stereo not given)	3	x	x	x	x	x
O=C(Nc1ccc2c(c1)CCC2)c1ccc(Cl)nc1	-25	2	x	-4	3	x
CC(=O)Nc1ccc(C(=O)OCC(=O)NC(=O)NC2CCCCC2)cc1	2	-2	11	-63	80*	43
O=C(Nc1ccc2c(c1)OCO2)O[C@@H]1C[C@H]2CCC(=O)N3CC[C@@H](C1)[C@@H]23	x	x	-16	x	x	x
CCOC(=O)CNC(=O)c1ccc(SCC)cc1	10	3	11	-13	1	x
CCOC(=O)N1CCN(c2c(-c3ccc(C(C)C)cc3)c(=O)c2=O)CC1	-5	-2	x	7	-1	x
CCCC(=O)Nc1nc2ccc(S(N)(=O)=O)cc2s1	6	0	x	-16	80*	1
CC(NC(=O)c1cnccn1)c1ccc(S(N)(=O)=O)cc1 (stereo not given)	-25	2	6	-11	0	x
SMILES	Rad51 HR inh	TNF necrop inh	Pf gamet viab	MDM2 E3 inh	zVAD death inh	zVAD necrop conf
CCCCCCCSc1nnc(N)s1	5	-14	-53	-8	0	x
C(=N\Nc1ccccn1)/c1ccc2c(c1)OCCO2	32	19	-53	-47	83*	2
C=C(c1ccccc1)c1ccccc1N	x	x	12	x	x	x
O=c1oc2ccccc2nc1/C=C(\O)c1ccccc1	-46	23	6	-5	68	x
CCCC(=O)Nc1cccc(C(=O)Nc2ccccc2OCC)c1	8	1	20	-17	1	x
Cc1cc(C(=O)N/N=C/c2cccs2)n[nH]1	-5	20	-4	-18	82*	2
Cc1ccc(CNC(=O)CCC2CCCN(Cc3cc4ccccc4o3)C2)o1 (stereo not given)	13	0	7	1	-1	x
c1ccn(-c2ccc(-c3ccn[nH]3)cc2)c1	-1	7	0	-9	86*	5
O=C(Oc1ccc(-c2cnc3ccccc3n2)cc1)c1cccc([N+](=O)[O-])c1	-4	-4	x	-35	94*	2
COc1ccc(Nc2ccnc3ccccc23)cc1	1	3	-4	-37	0	x
CC(C(Sc1ccccc1N)c1ccccc1)[N+](=O)[O-] (stereo not given)	16	-20	7	-15	23	x
Clc1ccc(COn2ccnc2)cc1Cl	2	88*	19	-17	88*	92*
COc1ccc(Nc2ccccc2N)cc1	-29	-9	9	-3	92*	24
O=C(Cc1ccccc1)NN1C(=O)/C(=C/c2ccccc2C(=O)O)SC1=S	x	0	14	-14	0	x
COc1ccc(C2C(C(=O)N3CCCC3)c3cc(OC)c(OC)cc3C(=O)N2C)cc1OC (stereo not given)	-1	4	3	-4	0	x
CC(C)(C)c1ccc(/C=N/N2CCN(c3ccccn3)CC2)cc1	3	10	4	-3	82*	31
Fc1cccc(/C=N/Nc2ccccn2)c1	0	20	10	-12	76*	1
CCCn1c(O)c(C=Nc2ccccc2)sc1=S	1	2	29	-5	1	x
COC(=O)C1=C(C(=O)OC)[C@@H]2N(C)c3ccccc3[C@@]23C[C@@H](C(=O)OC)N=C3N1	1	0	x	6	0	x
CC(=O)c1cnc2cc(-c3ccccc3)nn2c1C	4	-1	x	-32	82*	2
Brc1ccc2[nH]c3c(NCc4ccccn4)ncnc3c2c1	4	8	2	7	75*	2
Cn1c(=O)n(C)c2cc(NC(=O)CCl)ccc21	2	4	8	-27	83*	25
N#C/C(=C(/O)COC(=O)c1ccc(Cl)c(S(=O)(=O)N2CCOCC2)c1)c1nc2ccccc2[nH]1	-6	4	-8	-10	16	x
COC(=O)c1ccc2c(c1)NC(=O)C1CCCN21 (stereo not given)	-5	x	x	8	x	x
CN1CCN(c2ccc(-c3ccnn3C(=O)Nc3cccc(C(F)(F)F)c3)cc2)CC1	-9	6	x	-18	84*	51*
